{"source": "ChEMBL document CHEMBL1133143", "about": "“Calpain inhibitors based on the quiescent affinity label concept: high rates of calpain inactivation with leaving groups derived from N-hydroxy peptide coupling reagents” (Bioorg Med Chem Lett, 2000)", "key": {"[1]": {"molecular_target": "Cathepsin B (Homo sapiens) (UniProt P07858)", "assay": "Ratio of second order rate constant of calpain I to that of cathepsinB"}, "[2]": {"molecular_target": "Cathepsin B (Homo sapiens) (UniProt P07858)", "assay": "Second order rate constant for inactivation of human liver cathepsin B was reported", "in_short": "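Human liver cathepsin B inactivation was run by an analogous progress-curve method (substrate plus inhibitor) under published assay conditions. The second-order rate constant came from progress-curve analysis. Inhibitor was added as quickly as possible before measurement because of limited aqueous stability.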"}, "[3]": {"molecular_target": "T1, Calpain-1 catalytic subunit (Homo sapiens) (UniProt P07384)", "T1 sequence (whole entry)": "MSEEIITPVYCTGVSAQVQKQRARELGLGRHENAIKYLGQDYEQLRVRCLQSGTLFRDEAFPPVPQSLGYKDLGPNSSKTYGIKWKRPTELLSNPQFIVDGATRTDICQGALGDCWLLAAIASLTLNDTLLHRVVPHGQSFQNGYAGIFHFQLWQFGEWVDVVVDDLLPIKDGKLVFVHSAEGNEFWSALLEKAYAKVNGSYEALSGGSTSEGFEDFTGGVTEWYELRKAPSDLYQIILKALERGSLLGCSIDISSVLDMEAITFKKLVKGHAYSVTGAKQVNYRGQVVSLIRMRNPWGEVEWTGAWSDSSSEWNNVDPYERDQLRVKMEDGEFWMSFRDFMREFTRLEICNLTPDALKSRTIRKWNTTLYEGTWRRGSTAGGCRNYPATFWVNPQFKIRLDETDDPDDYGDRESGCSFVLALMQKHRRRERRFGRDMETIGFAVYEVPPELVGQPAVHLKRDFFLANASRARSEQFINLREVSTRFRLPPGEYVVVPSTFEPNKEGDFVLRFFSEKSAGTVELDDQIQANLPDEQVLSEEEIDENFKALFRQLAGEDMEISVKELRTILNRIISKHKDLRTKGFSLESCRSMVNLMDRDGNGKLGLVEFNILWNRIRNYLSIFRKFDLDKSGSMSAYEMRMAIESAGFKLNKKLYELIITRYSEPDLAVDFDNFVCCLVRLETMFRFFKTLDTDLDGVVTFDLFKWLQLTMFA", "assay": "Second order rate constant for inactivation of recombinant human Calpain 1 was reported", "in_short": "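Started with 5 mM CaCl2 at ambient temperature. Fluorescence (ex 340/em 440 nm) was recorded continuously. kobs came from an exponential fit, and k2 from the kobs-vs-[I] slope with a (1+S/Km) correction.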"}, "[4]": {"molecular_target": "T1, Calpain-1 catalytic subunit (Homo sapiens)", "assay": "Percent inhibition of recombinant Calpain 1 after 5 min of incubation with 10 uM compound", "in_short": "(§1)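 Single-concentration test: 10 inhibitor, 5 min incubation, then percent inhibition of recombinant human calpain I activity measured by the fluorogenic Suc-Leu-Tyr-MNA assay (ex 340/em 440 nm) in Ca2+-initiated buffer at ambient temperature.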"}, "[5]": {"molecular_target": "Cathepsin B (Homo sapiens) (UniProt P07858)", "assay": "Percent inhibition of recombinant calpain I after 5 min of incubation with 10 uM compound", "in_short": "as §1"}}, "note": "Residues, ends and D or L forms follow the SMILES beside them. *: point of attachment. Cbz = O=C(OCc1ccccc1)*; CH2F = FC*"}
{"compound": "CC(C)CC(NC(=O)OCc1ccccc1)C(=O)NC(Cc1ccccc1)C(=O)COn1nnc2cccnc21", "note": "(stereo not given)", "values": [{"measurement": "Ratio", "setting": "[1]", "result": 1.7}, {"measurement": "K obs / 1", "setting": "[2]", "result": 107000, "unit": "M⁻¹ s⁻¹"}, {"measurement": "K obs / 1", "setting": "[3]", "result": 184000, "unit": "M⁻¹ s⁻¹"}]}
{"compound": "CC(C)CC(NC(=O)OCc1ccccc1)C(=O)NC(Cc1ccccc1)C(=O)CON1C(=O)CCC1=O", "note": "(stereo not given)", "values": [{"measurement": "K obs / 1", "setting": "[3]", "result": 5800, "unit": "M⁻¹ s⁻¹"}]}
{"compound": "CC(C)CC(NC(=O)OCc1ccccc1)C(=O)NC(Cc1ccccc1)C(=O)Cn1nnc2ccccc21", "note": "(stereo not given)", "values": [{"measurement": "inhibition", "setting": "[4]", "result": 83, "unit": "%"}]}
{"compound": "CCC(NC(=O)C(CC(C)C)NC(=O)OCc1ccccc1)C(=O)COn1nnc2ccccc21", "note": "(stereo not given)", "values": [{"measurement": "Ratio", "setting": "[1]", "result": 0.14}, {"measurement": "K obs / 1", "setting": "[2]", "result": 443000, "unit": "M⁻¹ s⁻¹"}, {"measurement": "K obs / 1", "setting": "[3]", "result": 63000, "unit": "M⁻¹ s⁻¹"}]}
{"compound": "CC(C)CC(NC(=O)OCc1ccccc1)C(=O)NC(Cc1ccccc1)C(=O)CON1C(=O)c2ccccc2C1=O", "note": "(stereo not given)", "values": [{"measurement": "inhibition", "setting": "[4]", "result": 32, "unit": "%"}]}
{"compound": "CC(C)CC(NC(=O)OCc1ccccc1)C(=O)NC(CC(C)C)C(=O)NC(Cc1ccccc1)C(=O)COn1nnc2ccccc21", "note": "(stereo not given)", "values": [{"measurement": "inhibition", "setting": "[5]", "result": 32, "unit": "%"}, {"measurement": "K obs / 1", "setting": "[3]", "result": 524000, "unit": "M⁻¹ s⁻¹"}]}
{"compound": "CC(C)CC(NC(=O)OCc1ccccc1)C(=O)NC(Cc1ccccc1)C(=O)CF", "note": "(stereo not drawn) (Cbz-Leu-Phe-CH2F; configuration not given here)", "values": [{"measurement": "Ratio", "setting": "[1]", "result": 454}, {"measurement": "K obs / 1", "setting": "[2]", "result": 300, "unit": "M⁻¹ s⁻¹"}, {"measurement": "K obs / 1", "setting": "[3]", "result": 136000, "unit": "M⁻¹ s⁻¹"}]}
{"compound": "CC(C)CC(NC(=O)OCc1ccccc1)C(=O)NC(Cc1ccccc1)C(=O)CON1C(=O)C2C3C=CC(C3)C2C1=O", "note": "(stereo not given)", "values": [{"measurement": "Ratio", "setting": "[1]", "result": 0.14}, {"measurement": "K obs / 1", "setting": "[2]", "result": 6900, "unit": "M⁻¹ s⁻¹"}, {"measurement": "K obs / 1", "setting": "[3]", "result": 1000, "unit": "M⁻¹ s⁻¹"}]}
{"compound": "CC(C)CC(NC(=O)OCc1ccccc1)C(=O)NC(Cc1ccccc1)C(=O)COn1nnc2ccccc21", "note": "(stereo in doubt; 1d)", "values": [{"measurement": "Ratio", "setting": "[1]", "result": 2.7}, {"measurement": "K obs / 1", "setting": "[2]", "result": 118000, "unit": "M⁻¹ s⁻¹"}, {"measurement": "K obs / 1", "setting": "[3]", "result": 320000, "unit": "M⁻¹ s⁻¹"}]}
